Results: paper PMC2292217 (The Journal of Experimental Medicine, 2008)

Legend:
mice = details: cited from earlier work
C57Bl6/J mice = assay: Zymosan-induced peritonitis; format: in vivo, mouse; details: for Protection in vivo as judged by neutrophil and monocyte levels (in words): same dose and time as C15 (0.32 ng/kg i.p. 1 h before zymosan), 4 h
Summary of the method: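 C57BL6/J mice received test peptide i.p. (8 pg/mouse, ∼0.32 ng/kg, in 500 μl) or PBS, either 1 h before or 2 h after 10 μg zymosan A i.p. Peritoneal lavage with PBS-3 mM EDTA was done at 2–48 h. Cells were counted, Fc-blocked, stained for 7/4 and Ly-6G, and typed by FACS: neutrophils 7/4high Ly-6Ghigh, monocytes 7/4high Ly-6Glow. Six to eight mice per treatment.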

peritoneal MΦs (PMΦs) [1] = assay: MΦ activation assay: LPS/IFN-γ–induced inflammatory cytokine expression; format: cell-based, mouse (C57BL/6); details: for Antiinflammatory activity in the MΦ activation assay (in words): PMΦs, peptides 0.1 pM–100 nM, LPS/IFN-γ 15 h
ChemR23−/− PMΦs [2] = assay: MΦ chemotaxis assay with ChemR23 KO MΦs; format: cell-based, mouse; details: MΦs from ChemR23−/− mice, 4 h migration
ChemR23−/− PMΦs [3] = assay: MΦ activation assay in MΦs from ChemR23−/− mice; format: cell-based, mouse; details: 0.1–1 pM, 1 h pretreatment, LPS/IFN-γ 15 h; ELISA
MΦs = assay: Cell viability, MTS assay; format: cell-based, mouse; details: MTS assay (Promega)
[4] = system: wild-type Bio-Gel–elicited peritoneal cells; assay: Calcium flux in wild-type cells; format: cell-based, mouse; details: Fura-PE3/AM
Summary of the method: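 Cells from mice 4 d after Bio-Gel elicitation were suspended at 10^7 cells/ml in HBSS with CaCl2/MgCl, 0.5% BSA and 10 mM Hepes. They were loaded with 2 μM Fura-PE3/AM for 45 min at room temperature, then washed twice. 3 × 10^6 cells were added to prewarmed 37°C buffer in a cuvette. After at least 60 s, fluorescence was recorded at excitation 340/380 nm and emission 510 nm.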

[5] = system: Bio-Gel–elicited peritoneal cells from ChemR23 KO mice; assay: Calcium flux in ChemR23 KO cells; format: cell-based, mouse; details: Fura-PE3/AM
peritoneal MΦs (PMΦs) [6] = assay: MΦ chemotaxis assay; format: cell-based, mouse; details: 25 ng/ml, positive control, 4 h; mean ± SEM, n = 4 independent experiments
Summary of the method: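 Bio-Gel-elicited peritoneal MΦs (4 × 10^5) from wild-type or ChemR23−/− mice were placed on 8-μm-pore membranes in RPMI/25 mM Hepes/0.1% BSA. They migrated 4 h toward test peptide, 25 ng/ml RANTES (positive control) or serum-free medium. For Gαi blockade, cells were pretreated 30 min with 200 ng/ml PTX. Migrated nuclei were formalin-fixed, DAPI-stained and imaged, with ≥3 replicate wells per treatment. Migration index = treatment threshold area ÷ serum-free area; n = 4 experiments.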

[7] = 0.32 ng/kg i.p. 1 h before zymosan, lavage fluid at 4 h
[8] = time course, 8 pg/mouse i.p. 1 h before zymosan, 4 h after zymosan, FACS
[9] = classically activated PMΦs, quantitative RT-PCR normalized to HPRT

For CC[C@@H](O)/C=C/C=C\C[C@@H](O)/C=C/C=C/C=C\[C@@H](O)CCCC(=O)O [RvE1, resolvin E1], the “Reduction of PMN numbers in peritoneal exudates” value (mice; 300 ng/mouse i.p. (12 μg/kg)) is given as “up to 25%”.

In the case of AGEDPHGYALPGQAA [C15-M], the “Protection in vivo as judged by neutrophil and monocyte levels (in words)” value (C57Bl6/J mice) is reported as “not protective” and the “Antiinflammatory activity in the MΦ activation assay (in words)” value (“Antiinflammatory activity” below) (peritoneal MΦs (PMΦs) [1]) is reported as “devoid of antiinflammatory activity”.

For RALRTK [C6], the “Antiinflammatory activity” value (peritoneal MΦs (PMΦs) [1]) was “no detectable antiinflammatory activity”.

For ELSETQRRSLQVALEEFHK [N19], the “Antiinflammatory activity” value (peritoneal MΦs (PMΦs) [1]) was “devoid of antiinflammatory activity”.

With KPECTIKPNGRRRKCLACIK [M20] the “Antiinflammatory activity” value (peritoneal MΦs (PMΦs) [1]) was “devoid of antiinflammatory activity”.

In the case of AGEDPHGYFLPGQFA [C15], the “Chemotactic effect in ChemR23 KO MΦs (in words)” value (“Chemotactic effect” for short) (ChemR23−/− PMΦs [2]) is reported as “completely ablated”, the “Suppression of proinflammatory mediator production by ChemR23 KO MΦs (in words)” value (ChemR23−/− PMΦs [3]) is reported as “unable to suppress” and the “Effect at 4 pg/mouse (in words)” value (C57Bl6/J mice; 4 pg/mouse (∼0.16 ng/kg) i.p., 4 h after zymosan) is reported as “significant antiinflammatory effects”. The “Decrease in monocyte recruitment, C15 post-zymosan” value (C57Bl6/J mice; 8 pg i.p. 2 h after zymosan, 4 h after zymosan) was 42%, the “Peritoneal monocyte levels, C15 post-zymosan” value (C57Bl6/J mice; 8 pg i.p. 2 h after zymosan, lavage 4 h after zymosan, zymosan alone 0.69 × 10^6) was 0.42 × 10^6 cells and the “Peritoneal neutrophil numbers, C15 post-zymosan” value (C57Bl6/J mice; 8 pg i.p. 2 h after zymosan, lavage 4 h after zymosan, zymosan alone 1.9 × 10^6) was 0.83 × 10^6 cells. For the same molecule, the “Reduction of peritoneal IL-1β expression” value (C57Bl6/J mice; [7]) was 67%, the “Reduction of peritoneal IL-6 expression” value (C57Bl6/J mice; [7]) was 67% and the “Reduction of peritoneal JE expression” value (C57Bl6/J mice; [7]) was 59%. For the same molecule, the “Reduction of peritoneal KC expression” value (C57Bl6/J mice; [7]) was 38%, the “Reduction of peritoneal TNF-α expression” value (C57Bl6/J mice; [7]) was 51% and the “Rate of monocyte influx” value (C57Bl6/J mice; 2–4 h after zymosan, 8 pg/mouse i.p. pretreatment, zymosan alone 0.51 × 10^6) was 0.18 × 10^6 cells/h. For the same molecule, the “Magnitude of peak neutrophilia relative to zymosan-challenged mice” value (C57Bl6/J mice; time course, 8 pg/mouse i.p. 1 h before zymosan) was roughly 50%, the “Suppression of neutrophil infiltration, 2 h” value (C57Bl6/J mice; time course, 8 pg/mouse i.p. 1 h before zymosan, 2 h after zymosan, FACS) was 50% and the “Suppression of monocyte levels, 4 h” value (C57Bl6/J mice; [8]) was 63%. The “Suppression of neutrophil infiltration, 4 h” value (C57Bl6/J mice; [8]) was 66%, the “Suppression of monocyte levels, 8 h” value (C57Bl6/J mice; time course, 8 pg/mouse i.p. 1 h before zymosan, 8 h after zymosan, FACS) was 61% and the “Suppression of neutrophil infiltration, 24 h” value (C57Bl6/J mice; time course, 8 pg/mouse i.p. 1 h before zymosan, 24 h after zymosan, FACS) was 50%. The “Suppression of monocyte levels, 48 h” value (C57Bl6/J mice; time course, 8 pg/mouse i.p. 1 h before zymosan, 48 h after zymosan, FACS) was 64% and the “Peak peritoneal neutrophil number” value (C57Bl6/J mice; time course, 8 pg/mouse i.p. 1 h before zymosan, zymosan alone 1.25 × 10^6) was 0.62 × 10^6 cells.

In the case of C[C@@H]1C[C@H]2[C@@H]3CCC4=CC(=O)C=C[C@]4(C)[C@@]3(F)[C@@H](O)C[C@]2(C)[C@@]1(O)C(=O)CO [dexamethasone], the “Suppression of monocyte and neutrophil influx” value (mice; 30 μg/mouse (1.2 mg/kg)) is given as 50%.

For FSRALRTK [C8], the “Antiinflammatory activity” value (peritoneal MΦs (PMΦs) [1]) was “no detectable antiinflammatory activity”.

In the case of PHGYFLPGQFA [C11], the “Antiinflammatory activity” value (peritoneal MΦs (PMΦs) [1]) is reported as “devoid of antiinflammatory activity”.

For GLFHDQAGPPAGYEF [C15-S], the “Protection in vivo as judged by neutrophil and monocyte levels (in words)” value (C57Bl6/J mice) was “not protective” and the “Antiinflammatory activity” value (peritoneal MΦs (PMΦs) [1]) was “devoid of antiinflammatory activity”.

In the case of fMLP [reference compound], the “Chemotactic effect” value (ChemR23−/− PMΦs [2]) is reported as “unaffected”.

B1: Chemerin: recombinant murine chemerin (R&D Systems), chemotactic protein that binds ChemR23 (protein, UniProt Q9DD06 21-156, looked up)
Retinoic acid receptor …: EPELSETQRRSLQVALEEFHKHPPVQLAFQEIGVDRAEEVLFSAGTFVRLEFKLQQTNCPKKDWKKPECTIKPNGRRRKCLACIKMDPKGKILGRIVHCPILKQGPQDPQELQCIKIAQAGEDPHGYFLPGQFAFS
With B1 the “Chemotactic effect” value (ChemR23−/− PMΦs [2]) was “completely ablated”, the “Effect on cell viability (in words)” value (MΦs) was “not found to affect cell viability adversely” and the “Calcium flux (in words)” value [4] was “induce calcium flux”. The “Calcium flux (in words)” value [5] was “failed to do so”, the “Induction of IL-10 mRNA expression” value (peritoneal MΦs (PMΦs) [1]; [9]) was 10 fold and the “Induction of TGF-β mRNA expression” value (peritoneal MΦs (PMΦs) [1]; [9]) was “twofold”.

B2: RANTES: CC chemokine, positive control in chemotaxis (25 ng/ml; 3 nM) (protein, UniProt P13501 24-91, looked up)
C-C motif chemokine 5: SPYSSDTTPCCFAYIARPLPRAHIKEYFYTSGKCSNPAVVFVTRKNRQVCANPEKKWVREYINSLEMS
In the case of B2, the “Chemotactic effect” value (ChemR23−/− PMΦs [2]) is reported as “unaffected” and the Migration index (peritoneal MΦs (PMΦs) [6]) is reported as 6 ± 0.59.
